The source made the active and inactive calls. The calls are words filed in the database; no cut-off is given here.
Experiments:
[1] = system: Tetranychus cinnabarinus; assay: Acaricidal activity against Tetranychus cinnabarinus (carmine spider mite) larvae at 600 mg/kg by leaf dip method; type: functional
[2] = system: Helicoverpa armigera; assay: Stomach toxicity against third-instars Helicoverpa armigera assessed as larvicidal activity at 25 +/- 1 degC after 3 days; type: functional
Method in brief: (§1)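 Diet-incorporation assay on third-instar larvae. Samples dissolved in acetone to the desired final concentrations; 3 mL of test solution mixed evenly into about 27 g of prepared feed, then dispensed into 24-well plates. Run in triplicate at 25 ± 1 °C. Dead/alive scoring 3 days after treatment; mortality corrected by Abbott's formula on a 0–100 scale.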

[3] = system: Culex pipiens pallens; assay: Larvicidal activity against Culex pipiens pallens (mosquito) at 1 mg/kg; type: functional
[4] = system: Culex pipiens pallens; assay: Larvicidal activity against Culex pipiens pallens (mosquito) at 2 mg/kg; type: functional
[5] = system: Tetranychus cinnabarinus; assay: Acaricidal activity against Tetranychus cinnabarinus (carmine spider mite) adults at 600 mg/kg by leaf dip method; type: functional
[6] = system: Tetranychus cinnabarinus; assay: Acaricidal activity against Tetranychus cinnabarinus (carmine spider mite) eggs at 600 mg/kg by leaf dip method; type: functional, Egg
[7] = system: Tetranychus cinnabarinus; assay: Acaricidal activity against Tetranychus cinnabarinus (carmine spider mite) larvae at 200 mg/kg by leaf dip method; type: functional
[8] = system: Helicoverpa armigera; assay: Stomach toxicity against third-instars Helicoverpa armigera assessed as larvicidal activity at 55 mg/kg at 25 +/- 1 degC after 3 days; type: functional; method in brief: as §1
[9] = system: Plutella xylostella; assay: Stomach toxicity against Plutella xylostella (diamondback moth) assessed as larvicidal activity at 200 mg/kg by leaf dip method; type: functional
[10] = system: Aphis craccivora; assay: Larvicidal activity against Aphis craccivora (cowpea aphid) at 600 mg/kg by leaf dip method; type: functional
[11] = system: Aphis craccivora; assay: Larvicidal activity against Aphis craccivora (cowpea aphid) at 200 mg/kg by leaf dip method; type: functional
[12] = system: Helicoverpa armigera; assay: Stomach toxicity against third-instars Helicoverpa armigera assessed as larvicidal activity at 22 mg/kg at 25 +/- 1 degC after 3 days; type: functional; method in brief: as §1
[13] = system: Plutella xylostella; assay: Stomach toxicity against Plutella xylostella (diamondback moth) assessed as larvicidal activity at 600 mg/kg by leaf dip method; type: functional
[14] = system: Helicoverpa armigera; assay: Stomach toxicity against third-instars Helicoverpa armigera assessed as larvicidal activity at 5.5 mg/kg at 25 +/- 1 degC after 3 days; type: functional; method in brief: as §1
[15] = system: Helicoverpa armigera; assay: Stomach toxicity against third-instars Helicoverpa armigera assessed as larvicidal activity at 11 mg/kg at 25 +/- 1 degC after 3 days; type: functional; method in brief: as §1
[16] = system: Helicoverpa armigera; assay: Stomach toxicity against third-instars Helicoverpa armigera assessed as larvicidal activity at 110 mg/kg at 25 +/- 1 degC after 3 days; type: functional; method in brief: as §1
[17] = system: Culex pipiens pallens; assay: Larvicidal activity against Culex pipiens pallens (mosquito) at 5 mg/kg; type: functional
[18] = system: Tetranychus cinnabarinus; assay: Acaricidal activity against Tetranychus cinnabarinus (carmine spider mite) eggs at 200 mg/kg by leaf dip method; type: functional, Egg
[19] = system: Plutella xylostella; assay: Antifeedant activity against Plutella xylostella (diamondback moth) at 200 to 600 mg/kg by leaf dip method; type: functional, organism-based
[20] = system: Culex pipiens pallens; assay: Larvicidal activity against Culex pipiens pallens (mosquito) at 0.5 mg/kg; type: functional
[21] = system: Tetranychus cinnabarinus; assay: Acaricidal activity against Tetranychus cinnabarinus (carmine spider mite) adults at 200 mg/kg by leaf dip method; type: functional
[22] = system: Culex pipiens pallens; assay: Larvicidal activity against Culex pipiens pallens (mosquito); type: functional

Structure (SMILES) | Activity [1] [%] | Activity [3] [%] | Activity [4] [%] | Activity [5] [%] | Activity [6] [%] | Activity [7] [%] | Activity [8] [%] | Activity [9] [%] | Activity [10] [%] | Activity [11] [%] | Activity [12] [%] | Activity [13] [%] | Activity [14] [%] | Activity [15] [%] | Activity [16] [%] | Activity [17] [%] | Activity [18] [%] | Activity [19] | Activity [20] [%] | Activity [21] [%] | further results
CCc1nn(C)c(C2=NC(c3ccc(Oc4ccccc4)cc3)CO2)c1Cl (stereo not drawn) | 25 | 0 | 60 | 0 | 0 | 0 | 100 | 20 | 90 | 60 | 100 | 90 | 60 | 90 | 100 | 100 | – | – | – | – | LC50 [2]: 2.8 mg/kg
CCc1nn(C)c(C(=O)NC(CCl)c2ccc(Cl)cc2)c1Cl (stereo not drawn) | 0 | 50 | 100 | 0 | 10 | – | 100 | 60 | 80 | 50 | 100 | 70 | 40 | 70 | 100 | 100 | 0 | Active | 0 | – | –
CCc1cc(C2=NC(c3ccc(C(C)(C)C)cc3)CO2)n(C)n1 (stereo not drawn) | 90 | 0 | 60 | 100 | 100 | 80 | 100 | 45 | 98 | 90 | 40 | 60 | – | 0 | 100 | 100 | 95 | Active | – | 95 | –
CCc1nn(C)c(C(=O)NCc2ccc(C(C)(C)C)cc2)c1Cl [TEBUFENPYRAD] | 100 | 70 | 100 | 100 | 100 | 100 | – | – | 100 | 100 | – | – | – | – | – | 100 | 100 | – | 0 | 100 | LC50 [22]: 0.61 mg/kg
CCc1nn(C)c(C(=O)NCc2ccc(Oc3ccc(C)cc3)cc2)c1Cl [TOLFENPYRAD] | – | – | – | – | – | – | 100 | 100 | – | – | 100 | 100 | 70 | 100 | 100 | – | – | – | – | – | LC50 [2]: 2.47 mg/kg
CCCCCOc1ccc(C2COC(c3c(Cl)c(CC)nn3C)=N2)cc1 (stereo not drawn) | 15 | 0 | 50 | 20 | 40 | 0 | 100 | 30 | 100 | 90 | 100 | 70 | 30 | 80 | 100 | 100 | 20 | Active | – | 15 | –
CCc1nn(C)c(C2=NC(c3ccc(C(C)(C)C)cc3)CO2)c1Cl (stereo not drawn) | 45 | 50 | 100 | 30 | 20 | 30 | 100 | 30 | 90 | 50 | 100 | 50 | 40 | 70 | 100 | 100 | 0 | – | 0 | 10 | –
CCc1nn(C)c(C(=O)NC(CCl)c2ccc(Oc3ccccc3)cc2)c1Cl (stereo not drawn) | 30 | 60 | 100 | 0 | 20 | 20 | 100 | 60 | 100 | 80 | 100 | 90 | 40 | 80 | 100 | 100 | 0 | Active | 0 | – | –
CCc1cc(C(=O)NC(CCl)c2ccc(C(C)(C)C)cc2)n(C)n1 (stereo not drawn) | 20 | – | 0 | 30 | 80 | 0 | 100 | 15 | 80 | 65 | 100 | 30 | 60 | 90 | 100 | 60 | 40 | – | – | 0 | LC50 [2]: 3.33 mg/kg
CCc1cc(C(=O)NC(CCl)c2ccc(Oc3ccccc3)cc2)n(C)n1 (stereo not drawn) | 40 | 100 | 100 | 50 | 50 | 30 | 100 | 30 | 100 | 95 | 40 | 45 | – | 0 | 100 | 100 | 40 | – | 60 | 0 | LC50 [22]: 0.35 mg/kg

Source: ChEMBL document CHEMBL3046583, “Design, synthesis, and insecticidal activity of novel pyrazole derivatives containing α-hydroxymethyl-N-benzyl carboxamide, α-chloromethyl-N-benzyl carboxamide, and 4,5-dihydrooxazole moieties” (2012)
